Measurements as given in ChEMBL document CHEMBL2434878, “Synthesis and antimycobacterial activity of analogues of the bioactive natural products sampangine and cleistopholine” (Eur J Med Chem, 2013).

test system: Mycobacterium tuberculosis variant bovis; test: Antimicrobial activity against Mycobacterium bovis AN5 expressing luciferase reporter gene assessed as growth inhibition after 6 days by luminometry; assay type: functional; conditions: AN5, 144 h
Outline: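 Other mycobacteria (M. avium ssp. avium ATCC 15769, ssp. paratuberculosis ATCC 19698, M. bovis AN5) were grown in 7H9 with 10% OADC and 0.2% glycerol; M. bovis had 0.05% Tween 80 in place of glycerol, and paratuberculosis had mycobactin J (2 mg/ml); all were grown at 39 °C. Serial dilutions were tested by the luciferase luminometry assay and the 50% growth-reduction concentration was read.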

Compound | GI50 [nM]
O=C1c2ccccc2C(=O)c2c(O)cc(-c3ccccc3)cc21 | 800
COc1ccc(-c2cc(O)c3c(c2)C(=O)c2ccccc2C3=O)cc1 | 380
CN(C)/C=C/c1nc(-c2ccccc2)cc2c1C(=O)c1ccccc1C2=O | 640
COc1ccc(-c2cc3c(c(/C=C/N(C)C)n2)C(=O)c2ccccc2C3=O)cc1 | 470
CN(C)/C=C/c1nc(-c2ccc(F)cc2)cc2c1C(=O)c1ccccc1C2=O | 480
CN(C)/C=C/c1nc(-c2ccc(Cl)cc2)cc2c1C(=O)c1ccccc1C2=O | 490
Cc1ccc(-c2cc3c(c(/C=C/N(C)C)n2)C(=O)c2ccccc2C3=O)cc1 | 580
O=C1c2ccccc2-c2nccc3nc(-c4ccccc4)cc1c23 | 670
COc1ccc(-c2cc3c4c(nccc4n2)-c2ccccc2C3=O)cc1 | 520
O=C1c2ccccc2-c2nccc3nc(-c4ccc(F)cc4)cc1c23 | 670
